Assay results from ChEMBL document CHEMBL1123839, “5-Acyl-3-substituted-benzofuran-2(3H)-ones as potential antiinflammatory agents” (1987).

Experiments:
Type in all cases: functional
Cavia porcellus [1] = species on record: Cavia porcellus; experiment: Tested for effect on the production of Lipoxygenase (LO) metabolite, 5,12-diHETE in guinea pig peritoneal polymorphonuclear neutrophils at 30 uM concentration
How it was run: (§1)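 Guinea pig peritoneal PMNs were incubated with [14C]arachidonic acid and stimulated with calcium ionophore A23187. Compounds were tested at 30 μM in 0.1 N NaOH–Krebs Ringer bicarbonate buffer. Radiolabeled cyclooxygenase and lipoxygenase products were identified by HPLC and GC-MS, separated by TLC and quantified by automatic scanning.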

Cavia porcellus [2] = species on record: Cavia porcellus; experiment: Tested for effect on the production of Lipoxygenase (LO) metabolite, 5-HETE in guinea pig peritoneal polymorphonuclear neutrophils at 30 uM concentration; how it was run: as §1
Cavia porcellus [3] = species on record: Cavia porcellus; experiment: Tested for effect on the production of cyclooxygenase (COX) metabolite, PGE-2 (prostaglandin E2) of arachidonic acid in guinea pig peritoneal polymorphonuclear neutrophils at 30 uM concentration; how it was run: as §1
Cavia porcellus [4] = species on record: Cavia porcellus; experiment: Tested for effect on the production of cyclooxygenase (COX) metabolite, TXB2 of arachidonic acid in guinea pig peritoneal polymorphonuclear neutrophils at 30 uM concentration; how it was run: as §1
Rattus norvegicus [5] = experiment: Antiinflammatory activity was assessed by the ability to improve the adjuvant induced arthritis in left secondary lesion in rats at oral doses, 33 mg/kg (volume change in the injected paw measured from day 9 to day 18)
Rattus norvegicus [6] = experiment: Antiinflammatory activity was assessed by the ability to improve the adjuvant induced arthritis in right primary lesion in rats at oral doses, 33 mg/kg (volume change in the injected paw measured from day 0 to day 8)
How it was run: (§2)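 Female Sprague–Dawley rats (150–170 g), six per group. Arthritis induced by subcutaneous plantar injection of 0.125 mg killed tubercle bacillus in liquid paraffin into the right hind paw. Dosing was 33 mg/kg orally, daily for 14 days, starting the day before adjuvant. Paw volumes were measured by mercury plethysmography every 2–3 days over 18 days. Primary lesion: right paw, days 0–8. Secondary lesions: right and left (uninjected) paws, days 9–18. Areas under the time-course curves were compared with controls by ANOVA.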

Rattus norvegicus [7] = experiment: Ability to improve the adjuvant induced arthritis in right secondary lesion in rats at oral doses, 33 mg/kg; how it was run: as §2
Rattus norvegicus [8] = species on record: Rattus norvegicus; experiment: Antiinflammatory activity was assessed improvement of adjuvant induced arthritis in rats, determined by joint mobility of the paw; set-up: concentration or dose not given beside the values
How it was run: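 Adjuvant arthritis was induced in female Sprague–Dawley rats (150–170 g, groups of six) by right-hind-paw plantar injection of killed tubercle bacillus in paraffin. Treatment was 33 mg/kg orally, daily for 14 days, starting the day before adjuvant. Joint involvement was scored as the angle through which the hind paws moved easily, given as percent change versus nontreated controls.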

Cavia porcellus [9] = species on record: Cavia porcellus; experiment: Tested for effect on the production of cyclooxygenase (COX) metabolite, PGF2-alpha (prostaglandin F2-alpha) of arachidonic acid in guinea pig peritoneal polymorphonuclear neutrophils at 30 uM concentration; how it was run: as §1

Row | SMILES | Reduction (Cavia porcellus [1]) | Reduction (Cavia porcellus [2]) | Reduction (Cavia porcellus [3]) | Reduction (Cavia porcellus [4]) | Reduction (Rattus norvegicus [5]) | Reduction (Rattus norvegicus [6]) | Reduction (Rattus norvegicus [7]) | Reduction (Rattus norvegicus [8]) | Reduction (Cavia porcellus [9])
1 | Cc1ccc(C(=O)c2ccc(O)c(C(C)C(=O)O)c2)s1 (configuration not stated) | -36% | -69% | 54% | 82% | 29% | 13% | 11% | -16% | 49%
2 | CCCC(C(=O)O)c1cc(C(=O)c2cccs2)ccc1O (configuration not stated) | -42% | -33% | 87% | 86% | 52% | 26% | 30% | 33% | 50%
3 | O=C1Oc2ccc(C(=O)c3cccs3)cc2/C1=C/c1ccc(C(F)(F)F)cc1 | 68% | 67% | 79% | 95% | 15% | 3% | 19% | 4% | 67%
4 | CCC(CC)(C(=O)O)c1cc(C(=O)c2cccs2)ccc1OC | – | – | – | – | 42% | -11% | 16% | 42% | –
5 | Cc1ccc(C(=O)c2ccc3c(c2)C(C)C(=O)O3)s1 (configuration not stated) | 15% | -3% | 65% | 86% | 36% | 10% | 19% | 15% | 28%
6 | CC(C)(C)c1cc(/C=C2\C(=O)Oc3ccc(C(=O)c4cccs4)cc32)cc(C(C)(C)C)c1O | -8% | -11% | -14% | 26% | 8% | -28% | -7% | 17% | 6%
7 | C=CCc1cc(C(=O)c2cccs2)cc2c1OC(=O)C2C (configuration not stated) | -24% | 14% | 88% | 93% | 17% | 1% | 6% | 5% | 77%
8 | CCC(C(=O)O)c1cc(C(=O)c2cccs2)ccc1O (configuration not stated) | -33% | 16% | – | 92% | 76% | 20% | 64% | 60% | 65%
9 | O=C(O)/C(=C\c1ccccc1)c1cc(C(=O)c2cccs2)ccc1O | – | – | – | – | -15% | 15% | 11% | 5% | –
10 | CC(C)(C(=O)O)c1cc(C(=O)c2cccs2)ccc1O | -23% | -20% | 80% | 90% | 46% | 4% | 20% | 26% | 55%
11 | CCCCC(C(=O)O)c1cc(C(=O)c2cccs2)ccc1O (configuration not stated) | 60% | 60% | 44% | 64% | 53% | 5% | 29% | 14% | 51%
12 | COc1ccc(C(=O)c2ccc(O)c(C(C)C(=O)O)c2)cc1 (configuration not stated) | -10% | 5% | – | 89% | 22% | 12% | 31% | 7% | 58%
13 | CC1C(=O)Oc2ccc(C(=O)c3ccc(F)cc3)cc21 (configuration not stated) | -25% | 6% | 46% | 76% | 31% | 5% | 10% | -1% | 47%
14 | CC1C(=O)Oc2ccc(C(=O)c3ccco3)cc21 (configuration not stated) | 3% | 20% | 81% | 81% | 25% | -5% | 12% | 2% | –
15 | CCC(CC)(C(=O)O)c1cc(C(=O)c2cccs2)ccc1O | -18% | -21% | 54% | 90% | 45% | 6% | 22% | 38% | 50%
16 | CCCCC1C(=O)Oc2ccc(C(=O)c3cccs3)cc21 (configuration not stated) | 61% | 73% | 68% | 89% | -55% | 4% | -22% | -1% | 62%
17 | CCC1(CC)C(=O)Oc2ccc(C(=O)c3cccs3)cc21 | -7% | 2% | 62% | 90% | 41% | 18% | 17% | 23% | 48%
18 | CC1(C)C(=O)Oc2ccc(C(=O)c3cccs3)cc21 | 49% | 52% | 81% | 81% | 50% | 28% | 36% | 44% | -37%
19 | CCCC1C(=O)Oc2ccc(C(=O)c3cccs3)cc21 (configuration not stated) | 7% | -2% | 85% | 81% | 67% | 23% | 41% | 61% | 49%
20 | CC(C(=O)O)c1cc(C(=O)c2ccc(F)cc2)ccc1O (configuration not stated) | -8% | -1% | 46% | 74% | 56% | 22% | 32% | 33% | 49%
21 | CC(C(=O)O)c1cc(C(=O)c2cccs2)ccc1O (configuration not stated) | -84% | -68% | 76% | 89% | 35% | 39% | 34% | -15% | 76%
22 | CC(C(=O)O)c1cc(C(=O)c2ccco2)ccc1O (configuration not stated) | -17% | -14% | 87% | 87% | 13% | -31% | -5% | 7% | 61%
23 | O=C(c1ccc2c(c1)C(C(=O)Nc1ccccc1)C(=O)O2)c1cccs1 (configuration not stated) | 85% | 94% | 93% | 93% | 25% | 8% | 6% | 1% | 86%
24 | COc1ccc(C(=O)c2ccc3c(c2)C(C)C(=O)O3)cc1 (configuration not stated) | 44% | 50% | – | 70% | 22% | -9% | 5% | -9% | 51%
25 | O=C1Oc2ccc(C(=O)c3cccs3)cc2/C1=C/c1ccc(Cl)cc1 | 73% | 71% | 77% | 93% | -14% | -5% | -18% | 12% | 69%
26 | CCC1C(=O)Oc2ccc(C(=O)c3cccs3)cc21 (configuration not stated) | 9% | 20% | 79% | 90% | 81% | 13% | 51% | 52% | 62%
27 | O=C1Cc2cc(C(=O)c3cccs3)ccc2O1 | -44% | -33% | 54% | 65% | -35% | 25% | 9% | 5% | 57%
28 | O=C(c1ccc(O)c(C(Cc2ccccc2)C(=O)O)c1)c1cccs1 (configuration not stated) | – | – | – | – | 10% | 29% | 30% | 6% | –
29 | CC1C(=O)Oc2ccc(C(=O)c3ccccc3)cc21 (configuration not stated) | -10% | 10% | 71% | 82% | 52% | 5% | 35% | 29% | 56%
